The record followed here is PubChem BioAssay.

Active and inactive are the calls of the source.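 Rule for the calls, unless noted: active = fluorescence slope after compound addition differing from the mean of all tested samples at 99.7% confidence, mostly higher but some lower; inactive = the rest.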

Broadly, the inhibition is the change of the read-out against control, counted positive when it falls.

A short description of test [1]: inhibitors of TNFa-induced NFkB p65 translocation, primary screen, imaging, HUVEC, MLSMR starter and 10KST1 sets (AID 438;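 active = inhibition above 20% together with a positive visual image hit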;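 note: compound added about 3h40 before a 20 min TNFalpha stimulation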;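 for inhibition: signal is the nuclear over cytoplasmic p65 intensity ratio per well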). The settings on record: HUVEC TNFa-induced p65 nuclear translocation; cell count: measured here: nuclei count (cytotoxicity indicator), at 2.08 µM; inhibition: at 2 µM, stronger effect = higher value, 0% TNFa-plus-vehicle, 100% no-TNFa wells.
A short description of test [2]: inhibitors of mutant huntingtin aggregation, primary screen, imaging, exon1htt(103Q)mCFP cells, high-content imaging (AID 483;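 active = visual image review flags a hit and inhibition of aggregation exceeds 20%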;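 note: compound exposure lasted 3 days before fixation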;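 for nuclei count: percent of the per-plate median nuclei count of sample wells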). Conditions: exon1htt(103Q)mCFP cell line, aggregate imaging, at 2 µM; inhibition of aggregation: stronger effect = higher value; nuclei count: measured here: cell count, toxicity.
Test [3] can be described thus: inhibitors of E-selectin induction by TNFa, primary screen, imaging, HUVEC, immunofluorescence, MLSMR starter and 10KST1 sets (AID 487;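 active = visually confirmed hit in the image check and inhibition above 20%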;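 for inhibition: signal is fraction of cell area covered by stained E-selectin grains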;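 for nuclei count: 100% = median nuclei count of all wells on the same plate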). Conditions: HUVEC TNFalpha-induced E-selectin immunofluorescence imaging, at 2 µM; inhibition: stronger effect = higher value; nuclei count: measured here: cell number, toxicity.
Test [4] concerns the target Voltage-gated potassium channel subunit beta-2 (Rattus norvegicus) (UniProt P62483). Nature of the test: KvBeta enzyme negative modulators, primary screen, biochemical, NADPH fluorescence (AID 622;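 active = fluorescence slope higher than the sample average by over 3 SD, cut at about -0.22 in these data, passing the limit was not always enough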;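 note: slope of raw intensity against log time taken from 70 to 1610 s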). Conditions: recombinant KvBeta, 4-cyanobenzaldehyde reduction, at 10 µM, stronger effect = higher value.
The target is the same in test [5]. Briefly: KvBeta positive modulators, primary screen, biochemical, NADPH fluorescence (AID 623;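 active = NADPH fluorescence slope more negative than the mean of all samples by about 3 SD, 99.7% confidence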;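 note: fluorescence intensity change per second fitted from 20 to 320 s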). Conditions: Recombinant KvBeta, NADPH fluorescence decrease slope, 10 min; at 10 µM; stronger effect = lower value.
Test [6] deals with Muscarinic acetylcholine receptor M4 (Homo sapiens) (UniProt P08173). Briefly: compounds altering M4/GIRK thallium flux, either direction, primary screen, M4 allosteric agonist project, cell-based, HEK293 M4/GIRK, BTC-AM (AID 625).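 Note: thallium influx through GIRK channels coupled to M4 in HEK293 cells with BTC-AM dye.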 The settings on record: at 10 µM, actives lie on both sides. The procedure, abridged: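 System: HEK293 cells with M4 receptor and GIRK channels | Incubation: Cells overnight at 37 °C, BTC-AM loading 1 h, reads 2 min total | Technique: Kinetic BTC-AM fluorescence sampled at 1 Hz, 10 s pre-addition baseline | Measure: Post-addition slope, 15–24 s, of baseline-normalized fluorescence | Control set: Carbachol positive, DMSO negative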
Sequence of Muscarinic acetylcholine receptor M4 (Homo sapiens) (P08173 whole entry, looked up): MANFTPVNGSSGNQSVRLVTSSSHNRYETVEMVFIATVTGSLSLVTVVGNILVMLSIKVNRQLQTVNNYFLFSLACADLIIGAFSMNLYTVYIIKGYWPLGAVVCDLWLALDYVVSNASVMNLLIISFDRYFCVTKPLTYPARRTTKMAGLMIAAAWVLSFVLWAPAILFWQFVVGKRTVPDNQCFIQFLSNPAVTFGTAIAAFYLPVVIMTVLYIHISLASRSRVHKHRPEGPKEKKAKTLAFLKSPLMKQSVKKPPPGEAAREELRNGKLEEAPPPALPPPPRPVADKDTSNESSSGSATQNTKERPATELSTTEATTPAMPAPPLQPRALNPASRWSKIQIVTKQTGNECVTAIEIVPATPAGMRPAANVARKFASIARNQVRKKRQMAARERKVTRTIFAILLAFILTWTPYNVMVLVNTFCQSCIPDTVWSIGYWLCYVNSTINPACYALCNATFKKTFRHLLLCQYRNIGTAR

A short description of test [7]: inhibitors of Sendai virus-induced IRF3 signaling, primary screen, TLR/RLR signaling modifier project, cell-based, Sendai virus stimulus, luciferase, 10K MLSCN set (AID 602276;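 active = inhibition at or above 50% at 10 µM; inactive = inhibition below 50%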;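 note: firefly luciferase from ISG56 promoter only with Renilla not read in this screen; 0% = Sendai virus plus DMSO and 100% = medium plus DMSO without virus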). The settings on record: HEK293 RL24 IRF3 luciferase reporter, at 10 µM, stronger effect = higher value. Background: In a reporter assay the amount or activity of a reporter protein is the signal.
Test [8] is described as follows: inhibitors of poly I:C-induced TLR3 signaling, primary screen, cell-based, poly I:C stimulus, luciferase, 10K MLSCN set (AID 602277;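 active = inhibition of the reporter signal at or above 50%; inactive = inhibition below 50%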). The settings on record: HEK293-TLR3 RL24 IRF3 luciferase reporter, at 10 µM, stronger effect = higher value.

Sequence of Voltage-gated potassium channel subunit beta-2 (Rattus norvegicus) (P62483 whole entry, looked up): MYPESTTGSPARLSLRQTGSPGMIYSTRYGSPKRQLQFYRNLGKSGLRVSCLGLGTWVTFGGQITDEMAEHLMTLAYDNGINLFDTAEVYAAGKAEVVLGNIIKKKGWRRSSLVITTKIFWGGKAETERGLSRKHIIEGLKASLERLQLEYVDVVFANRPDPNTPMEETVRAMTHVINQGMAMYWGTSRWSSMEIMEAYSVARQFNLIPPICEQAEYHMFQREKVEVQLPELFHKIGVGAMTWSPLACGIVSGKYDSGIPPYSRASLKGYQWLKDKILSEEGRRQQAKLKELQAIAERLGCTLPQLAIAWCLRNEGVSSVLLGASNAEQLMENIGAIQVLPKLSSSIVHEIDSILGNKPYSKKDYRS

For `CCCn1c(=N)n(CCOc2ccc(OC)cc2)c2ccccc21`, the cell count in test [1] is 665. For the same molecule, the inhibition was 21.3% (inactive) in test [1], 15.1% (inactive) in test [3], 20.2% (inactive) in test [7] and 15.4% (inactive) in test [8]. In addition, the inhibition of aggregation in test [2] was 5.9% (inactive). The values for the nuclei count in test [2] and in test [3] were 92.6% and 139%, respectively. Moreover, the fluorescence slope was -0.466 (inactive) in test [4] and 0.00387 (inactive) in test [6]. In addition, the NADPH fluorescence slope in test [5] was -4.2e-05 (inactive).
`O=C(CN1C(=O)c2cccc3cccc1c23)NCC1CCCO1` (stereo not drawn): the cell count in test [1] is 356. The inhibition was 20.1% (inactive) in test [1], -58% (inactive) in test [3], -5.13% (inactive) in test [7] and -11.1% (inactive) in test [8]. Moreover, the inhibition of aggregation in test [2] is 13.2% (inactive). Besides, the nuclei count is 79.5% in test [2] and 102% in test [3]. Moreover, the fluorescence slope was -0.433 (inactive) in test [4] and 0.00404 (inactive) in test [6]. Also, the NADPH fluorescence slope in test [5] was -4.9e-05 (inactive).
On to `c1ccc2c(NC3CCCC3)nnc(NC3CCCC3)c2c1`, for which, in test [1], the cell count turned out to be 797. The inhibition in test [1] is 7.4% (inactive); in test [3] it was -69.1% (inactive); in test [7], 7.77% (inactive); in test [8], 7.29% (inactive). For the same molecule, the inhibition of aggregation in test [2] is -6.1% (inactive). For the same molecule, the nuclei count was found to be 106% in test [2] and 131% in test [3]. Besides, the results for the fluorescence slope in test [4] and in test [6] were -0.419 (inactive) and 0.00394 (inactive), respectively. Further, the NADPH fluorescence slope in test [5] was 2.2e-05 (inactive).
As to `O=C(O)c1cc(/C=N\O)ccc1OCc1ccccc1`, the cell count in test [1] was found to be 697. Further, the inhibition in test [1] was -6.9% (inactive); in test [3], -30.9% (inactive); in test [7], -0.244% (inactive); in test [8], 11.6% (inactive). The inhibition of aggregation in test [2] is 2.9% (inactive). Moreover, the nuclei count is 112% in test [2] and 104% in test [3]. The values for the fluorescence slope in test [4] and in test [6] were -0.545 (inactive) and 0.007 (inactive), respectively. Further, in test [5], the NADPH fluorescence slope is -1.3e-05 (inactive).
As for `Nc1nc(CN2CCN(Cc3ccc4c(c3)OCO4)CC2)nc(Nc2ccccc2)n1`, the cell count in test [1] came to 652. The inhibition in test [1] is 6.8% (inactive); in test [3], -9.3% (inactive); in test [7], 10.9% (inactive); in test [8] it was 22.6% (inactive). For the same molecule, in test [2], the inhibition of aggregation was -1.8% (inactive). The nuclei count in test [2] came to 116%; in test [3] it was 115%. Besides, the results for the fluorescence slope in test [4] and in test [6] were -0.578 (inactive) and 0.00565 (inactive), respectively. Further, the NADPH fluorescence slope in test [5] was -4.8e-05 (inactive).
Consider `S=c1nc(C2CC2)[nH]c2ccccc12`, for which the cell count in test [1] is 469. In addition, the inhibition in test [1] was 0.8% (inactive); in test [3] it was -99% (inactive); in test [7], 19% (inactive); in test [8], 20.9% (inactive). In addition, the inhibition of aggregation in test [2] was -8.3% (inactive). Moreover, the nuclei count in test [2] was determined as 106%; in test [3], 118%. In addition, the fluorescence slope in test [4] was -0.49 (inactive); in test [6], 0.0139 (active). In test [5], the NADPH fluorescence slope was -4.4e-05 (inactive).
As to `Cc1cccc(N2CCN(C(=O)c3ccc(NS(=O)(=O)c4c(C)noc4C)cc3)CC2)c1C`, in test [1], the cell count was 334. Further, the inhibition in test [1] was 5.4% (inactive); in test [3], -283% (inactive); in test [7], -6.14% (inactive); in test [8] it was -0.151% (inactive). Further, the inhibition of aggregation in test [2] is -23.1% (inactive). In addition, the nuclei count in test [2] was determined as 97.7%; in test [3], 84.9%. In addition, the fluorescence slope in test [4] is -0.545 (inactive); in test [6], 0.00603 (inactive). The NADPH fluorescence slope in test [5] was -7.3e-05 (inactive).
In the case of `COc1ccccc1C(=O)N1CCCC(c2nc(-c3cc(OC)c(OC)c(OC)c3)no2)C1` (stereo not drawn), in test [1], the cell count came out at 307. The inhibition in test [1] was 0.5% (inactive); in test [3] it was 19.1% (inactive); in test [7] it was 12.4% (inactive); in test [8], 16.1% (inactive). In addition, the inhibition of aggregation in test [2] is -0.4% (inactive). In addition, the results for the nuclei count in test [2] and in test [3] were 120% and 100%, respectively. Further, the fluorescence slope in test [4] was -0.474 (inactive); in test [6], 0.0058 (inactive). The NADPH fluorescence slope in test [5] was -3.6e-05 (inactive).
Regarding `C[C@H](NC(=O)Nc1ccccc1F)C(=O)O`, the cell count in test [1] was 294. Moreover, the inhibition was -8.5% (inactive) in test [1], -78.4% (inactive) in test [3], 14.6% (inactive) in test [7] and 24.2% (inactive) in test [8]. Moreover, the inhibition of aggregation in test [2] was 4.9% (inactive). The values for the nuclei count in test [2] and in test [3] were 86% and 138%, respectively. Besides, the fluorescence slope is -0.602 (inactive) in test [4] and 0.00462 (inactive) in test [6]. Also, in test [5], the NADPH fluorescence slope was 5.1e-05 (inactive).
For the molecule `COc1cc(-c2nnc(SCC(=O)c3cc(C)n(CC4CCCO4)c3C)o2)cc(OC)c1OC` (stereo not drawn), the cell count in test [1] came out at 317. In addition, the inhibition in test [1] was 2.8% (inactive); in test [3], -43.2% (inactive); in test [7], 24.8% (inactive); in test [8], 27.1% (inactive). Also, the inhibition of aggregation in test [2] was 23.1% (inactive). The nuclei count in test [2] came to 94.5%; in test [3] it was 115%. The fluorescence slope was -0.245 (inactive) in test [4] and 0.00647 (inactive) in test [6]. In addition, the NADPH fluorescence slope in test [5] was -3.7e-06 (inactive).
Turning to `Cc1ccc(S(=O)(=O)Cc2ccc(C(=O)NCCCN3CCN(C)CC3)o2)cc1`, in test [1], the cell count came out at 597. The inhibition in test [1] was 2.3% (inactive); in test [3], 22.2% (inactive); in test [7], 14.1% (inactive); in test [8], 100% (active). Moreover, the inhibition of aggregation in test [2] is -11.8% (inactive). Also, the nuclei count was found to be 101% in test [2] and 115% in test [3]. The results for the fluorescence slope in test [4] and in test [6] were -0.517 (inactive) and 0.00533 (inactive), respectively. In test [5], the NADPH fluorescence slope is 1.7e-05 (inactive).
Regarding `O=S(=O)(c1ccc(OCC(O)CN2CCc3ccccc3C2)cc1)N1CCOCC1` (stereo not drawn), the cell count in test [1] was 749. In addition, the inhibition in test [1] is 1.6% (inactive); in test [3], -51.2% (inactive); in test [7] it was 15.9% (inactive); in test [8] it was 26.7% (inactive). Moreover, in test [2], the inhibition of aggregation was 6.1% (inactive). Moreover, the nuclei count in test [2] is 114%; in test [3], 132%. For the same molecule, the fluorescence slope is -0.549 (inactive) in test [4] and 0.00569 (inactive) in test [6]. For the same molecule, the NADPH fluorescence slope in test [5] was 1.9e-05 (inactive).
For `COc1cccc(-n2c(SCC(=O)OC(C)C)nnc2-c2cccnc2)c1`, the cell count in test [1] was 402. Besides, the inhibition in test [1] is -3.3% (inactive); in test [3], -29.7% (inactive); in test [7], 9.67% (inactive); in test [8], 13.7% (inactive). The inhibition of aggregation in test [2] is -5.3% (inactive). Also, the nuclei count came out at 96.8% in test [2] and 113% in test [3]. Moreover, the values for the fluorescence slope in test [4] and in test [6] were -0.459 (inactive) and 0.00575 (inactive), respectively. Also, in test [5], the NADPH fluorescence slope was -4.2e-05 (inactive).
